Source: ChEMBL document CHEMBL1800033, “Refining the eosinophil cationic protein antibacterial pharmacophore by rational structure minimization” (J Med Chem, 2011)
In brackets after ≈: the same amount, converted by molar mass. Activity calls are given as the source filed them. The calls are words filed in the database; no cut-off is given here. Where a SMILES comes first, the peptide text is derived from it. [ ]: non-standard residue; d: D form. Ahx = NCCCCCC(=O)O

Assays:
Acinetobacter baumannii = test: Bactericidal activity against Acinetobacter baumannii ATCC 15308 after over night incubation; type: functional; details: read-out: MIC100
Summary of the method: (§1)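 Overnight LB cultures (37 °C) diluted to about 5 × 10^5 CFU/mL; peptides in 10 mM sodium phosphate pH 7.5, serially diluted 10 to 0.2 μM, incubated with bacteria 4 h, then plated and grown overnight at 37 °C; MIC from two independent experiments, triplicate per concentration.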

Staphylococcus aureus = test: Bactericidal activity against Staphylococcus aureus ATCC 502A after over night incubation; type: functional; details: read-out: MIC100; summary of the method: as §1
Enterococcus faecium = test: Bactericidal activity against Enterococcus faecium ATCC 19434 after over night incubation; type: functional; details: read-out: MIC100; summary of the method: as §1
Escherichia coli [1] = test: Bactericidal activity against Escherichia coli BL2 after over night incubation; type: functional; details: read-out: MIC100; summary of the method: as §1
Micrococcus luteus = test: Bactericidal activity against Micrococcus luteus ATCC 7468 after over night incubation; type: functional; details: read-out: MIC100; summary of the method: as §1
[2] = Toxicity in human RBC assessed as hemolytic activity after 4 hrs; type: cell-based, Erythrocyte; details: human red blood cells (RBC)
Summary of the method: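 Fresh human RBCs washed thrice in PBS (35 mM phosphate, 0.15 M NaCl, pH 7.4), 2 × 10^7 cells/mL, incubated with peptide 4 h at 37 °C; supernatant A570 read, 100% lysis set by 10 s sonication; HC50 from sigmoidal fit.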

Pseudomonas sp. = test: Bactericidal activity against Pseudomonas sp. ATCC 15915 after over night incubation; type: functional; details: read-out: MIC100; summary of the method: as §1
[3] = Induction of membrane damage in DOPC/DOPG large unilamellar vesicles model at <10 uM after 1 hr by leakage fluorescence assay; type: physicochemical
Lipopolysaccharide (LPS) [4] = test: Displacement of BODIPY TR cadaverine from Escherichia coli serotype 0111:B4 lipopolysaccharide by fluorescent displacement assay
Summary of the method: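 Bodipy TR cadaverine displacement: protein or peptide aliquots added to a stirred mix of LPS (10 μg/mL) and probe (10 μM) in 5 mM Hepes pH 7.5; fluorescence followed, effective displacement value (ED50) calculated.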

[5] = Induction of membrane damage in DOPC/DOPG large unilamellar vesicles model after 1 hr by leakage fluorescence assay; type: physicochemical; details: read-out: ED50 (the source's name)
Escherichia coli [6] = test: Antibacterial activity against Escherichia coli assessed as concentration required to cause minimum agglutination behavior after overnight incubation; type: functional
Summary of the method: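 E. coli grown at 37 °C to mid-exponential phase (OD600 0.6), pelleted, resuspended in Tris-HCl, 0.15 M NaCl, pH 7.5 to A600 of 10; suspension incubated with peptide at 0.1–10 μM, 25 °C overnight; agglutination scored by visual inspection, reported as minimal agglutinating concentration.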

Lipopolysaccharide (LPS) [7] = test: Displacement of BODIPY TR cadaverine from Escherichia coli serotype 0111:B4 lipopolysaccharide at <10 uM by fluorescent displacement assay

Row | Compound | MIC (Acinetobacter baumannii) [µM] | MIC (Staphylococcus aureus) [µM] | MIC (Enterococcus faecium) [µM] | MIC (Escherichia coli [1]) [µM] | MIC (Micrococcus luteus) [µM] | HC50 at 4 h [2] [µM] | MIC (Pseudomonas sp.) [µM] | Activity [3] | ED50 (Lipopolysaccharide (LPS) [4]) [µM] | EC50 [5] [µM] | Activity (Escherichia coli [6]) [µM] | Activity (Lipopolysaccharide (LPS) [7])
1 | CC[C@H](C)[C@H](NC(=O)CNC(=O)[C@@H](NC(=O)[C@H](CCCCN)NC(=O)[C@H](CCCCN)NC(=O)[C@H](Cc1ccccc1)NC(=O)[C@H](CC(C)C)NC(=O)[C@H](CCCCN)NC(=O)[C@H](Cc1c[nH]c2ccccc12)NC(=O)[C@@H](N)CCCCN)[C@@H](C)CC)C(=O)NCC(=O)N[C@@H](C)C(=O)N[C@H](C(=O)N[C@@H](CC(C)C)C(=O)N[C@@H](CCCCN)C(=O)N[C@H](C(=O)N[C@@H](CC(C)C)C(=O)N[C@H](C(=O)N[C@H](C(=O)NCC(=O)N[C@@H](CC(C)C)C(=O)N1CCC[C@H]1C(=O)N[C@@H](C)C(=O)N[C@@H](CC(C)C)C(=O)N[C@H](C(=O)N[C@@H](CO)C(=O)O)[C@@H](C)CC)[C@@H](C)O)[C@@H](C)O)C(C)C)C(C)C | 0.88 (≈ 2.46 µg/mL) | 0.4 (≈ 1.12 µg/mL) | 1.5 (≈ 4.19 µg/mL) | 1.1 (≈ 3.08 µg/mL) | 1.5 (≈ 4.19 µg/mL) | 7.8 | 0.6 (≈ 1.68 µg/mL) | – | – | – | – | –
2 | CC[C@H](C)[C@H](NC(=O)[C@H](C)NC(=O)[C@H](CCCNC(=N)N)NC(=O)[C@H](CCSC)NC(=O)[C@H](C)NC(=O)[C@@H](NC(=O)[C@@H](NC(=O)[C@H](CO)NC(=O)CCCCCNC(=O)[C@H](Cc1cnc[nH]1)NC(=O)[C@H](CCC(N)=O)NC(=O)[C@@H](NC(=O)[C@H](C)NC(=O)[C@H](Cc1ccccc1)NC(=O)[C@H](Cc1c[nH]c2ccccc12)NC(=O)[C@H](CCC(N)=O)NC(=O)[C@H](C)N)[C@@H](C)CC)[C@@H](C)O)[C@@H](C)CC)C(=O)N[C@@H](CC(N)=O)C(=O)O (H-AQWFAIQH[Ahx]STIAMRAIN-OH) | > 10 | > 10 | > 10 | > 10 | > 10 | 15.2 | > 10 | Not Active | 5.13 | – | – | –
3 | CC[C@H](C)[C@H](NC(=O)[C@H](C)NC(=O)[C@H](Cc1ccccc1)NC(=O)[C@H](Cc1c[nH]c2ccccc12)NC(=O)[C@H](CCC(N)=O)NC(=O)[C@H](C)N)C(=O)N[C@@H](CCC(N)=O)C(=O)N[C@@H](Cc1cnc[nH]1)C(=O)NCCCCCC(=O)N[C@@H](CO)C(=O)N[C@H](C(=O)N[C@H](C(=O)N[C@@H](C)C(=O)N[C@@H](CCSC)C(=O)N[C@@H](CCCNC(=N)N)C(=O)N[C@@H](C)C(=O)N[C@H](C(=O)N[C@@H](CC(N)=O)C(=O)N[C@@H](CC(N)=O)C(=O)N[C@@H](Cc1ccc(O)cc1)C(=O)N[C@@H](CCCNC(=N)N)C(=O)N[C@@H](Cc1c[nH]c2ccccc12)C(=O)N[C@@H](CCCNC(=N)N)C(=O)O)[C@@H](C)CC)[C@@H](C)CC)[C@@H](C)O (H-AQWFAIQH[Ahx]STIAMRAINNYRWR-OH) | 7 (≈ 19.9 µg/mL) | 1.1 (≈ 3.13 µg/mL) | > 10 | 1.5 (≈ 4.27 µg/mL) | > 10 | 14.4 | 3.5 (≈ 9.97 µg/mL) | – | 1.95 | 1.63 | – | –
4 | CC[C@H](C)[C@H](NC(=O)[C@H](C)NC(=O)[C@H](CCCNC(=N)N)NC(=O)[C@H](CCSC)NC(=O)[C@H](C)NC(=O)[C@@H](NC(=O)[C@@H](NC(=O)[C@H](CO)NC(=O)CCCCCNC(=O)[C@H](CO)NC(=O)[C@@H](NC(=O)[C@H](Cc1cnc[nH]1)NC(=O)[C@H](CCC(N)=O)NC(=O)[C@@H](NC(=O)[C@H](C)NC(=O)[C@H](Cc1ccccc1)NC(=O)[C@H](Cc1c[nH]c2ccccc12)NC(=O)[C@H](CCC(N)=O)NC(=O)[C@H](C)NC(=O)[C@H](CCCNC(=N)N)NC(=O)[C@@H](N)[C@@H](C)O)[C@@H](C)CC)[C@@H](C)CC)[C@@H](C)O)[C@@H](C)CC)C(=O)N[C@@H](CC(N)=O)C(=O)N[C@@H](CC(N)=O)C(=O)N[C@@H](Cc1ccc(O)cc1)C(=O)N[C@@H](CCCNC(=N)N)C(=O)N[C@@H](Cc1c[nH]c2ccccc12)C(=O)N[C@@H](CCCNC(=N)N)C(=O)O (H-TRAQWFAIQHIS[Ahx]STIAMRAINNYRWR-OH) | 0.88 (≈ 2.91 µg/mL) | 0.87 (≈ 2.88 µg/mL) | 1.5 (≈ 4.96 µg/mL) | 0.6 (≈ 1.98 µg/mL) | 1.5 (≈ 4.96 µg/mL) | 7.3 | 1.5 (≈ 4.96 µg/mL) | – | 1.6 | 0.82 | <1 | –
5 | H-AQWFAIQHISLNPPRSTIAMRAINNYRWR-OH | 1.5 | 0.7 | 1.5 | 1.5 | 3.5 | 10.3 | 3.5 | – | 2.43 | 0.74 | <1 | –
6 | H-AQWFAIQHISLNPPRSTIAMRAINNYRWRSKNQNTFLR-OH | 0.88 | 0.7 | 1.5 | 0.45 | 1.5 | 10.5 | 1.5 | – | 1.58 | 0.4 | <1 | –
7 | H-ISLNPPRSTIAMRAINNYRWRSKNQNTFLR-OH | 3.5 | 1.5 | 3.5 | 1.5 | 3.5 | 10.5 | 1.5 | – | 6.13 | 0.76 | – | –
8 | H-RPPQFTRAQWFAIQHISLN-OH | > 10 | > 10 | > 10 | > 10 | > 10 | 11.2 | > 10 | Not Active | – | – | – | inactive
9 | H-TIAMRAINNYRWRSKNQNTFLR-OH | 1.1 | 1.5 | 7 | 7 | 7 | 18.7 | 7 | – | 1.52 | 1.25 | – | –
